The text below walks through data of ChEMBL document CHEMBL1828512, “Potent, metabolically stable benzopyrimido-pyrrolo-oxazine-dione (BPO) CFTR inhibitors for polycystic kidney disease” (J Med Chem, 2011).

For data set [1], the target named is Cystic fibrosis transmembrane conductance regulator (Homo sapiens, UniProt P13569). Nature of the data set: Inhibition of human wild-type CFTR expressed in FRT cells coexpressing YFP-H148Q assessed as inhibition of cAMP agonist-induced iodide influx after 45 mins by fluorescence plate-reader analysis. The data set is classed as functional, cell-based.
Data set [2] can be described thus: Solubility of the compound in albumin free saline. Conditions: buffer; call rule not given here. Format: physicochemical.
The nature of data set [3]: Metabolic stability of the compound in rat liver microsomes assessed as disappearance of compound after 30 mins by LC/MS analysis in presence of NADPH. Conditions: read-out: Drug metabolism. Format: ADME, Microsome. The procedure, abridged:
(§1)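 Compound at 5 µM was incubated with rat liver microsomes (1 mg protein/mL) in 100 mM potassium phosphate at 37 °C, with 0 or 1 mM NADPH. Samples were chilled, extracted with ethyl acetate, dried and taken up in mobile phase. Analysis was reverse-phase C18 LC/MS on a 5–95% acetonitrile gradient with negative ion detection.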
On the technique in general: Microsomes from liver hold many membrane-bound enzymes, among them those of drug oxidation.

The next data set deals with Liver microsomes. Nature of the data set: Metabolic stability of the compound in rat liver microsomes assessed as disappearance of compound after 30 mins by LC/MS analysis in absence of NADPH. Format: ADME, Microsome. The following applies: 0.5 h. The procedure, abridged:
as §1

Data set [4] is described as follows: Solubility of the compound in aqueous phosphate buffer at pH 7.4. The data set is classed as physicochemical. The method, boiled down: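 Solubility was measured in aqueous phosphate buffer at pH 7.4.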
In another data set the test system is Kidney. Nature of the data set: Inhibition of 8-Br-cAMP-induced renal cystogenesis in mouse embryonic kidney organ culture model after 5 days by inverted microscopic analysis. Conditions: 120 h. The data set is classed as functional, tissue-based.

One may read the IC50 as the midpoint of a concentration-inhibition curve. For orientation: solubility means the concentration that dissolves in the medium under given conditions. Lower therefore signals a poorly soluble substance.

≈ marks a conversion by molar mass, not a printed value.

Sequence of Cystic fibrosis transmembrane conductance regulator (P13569 whole entry): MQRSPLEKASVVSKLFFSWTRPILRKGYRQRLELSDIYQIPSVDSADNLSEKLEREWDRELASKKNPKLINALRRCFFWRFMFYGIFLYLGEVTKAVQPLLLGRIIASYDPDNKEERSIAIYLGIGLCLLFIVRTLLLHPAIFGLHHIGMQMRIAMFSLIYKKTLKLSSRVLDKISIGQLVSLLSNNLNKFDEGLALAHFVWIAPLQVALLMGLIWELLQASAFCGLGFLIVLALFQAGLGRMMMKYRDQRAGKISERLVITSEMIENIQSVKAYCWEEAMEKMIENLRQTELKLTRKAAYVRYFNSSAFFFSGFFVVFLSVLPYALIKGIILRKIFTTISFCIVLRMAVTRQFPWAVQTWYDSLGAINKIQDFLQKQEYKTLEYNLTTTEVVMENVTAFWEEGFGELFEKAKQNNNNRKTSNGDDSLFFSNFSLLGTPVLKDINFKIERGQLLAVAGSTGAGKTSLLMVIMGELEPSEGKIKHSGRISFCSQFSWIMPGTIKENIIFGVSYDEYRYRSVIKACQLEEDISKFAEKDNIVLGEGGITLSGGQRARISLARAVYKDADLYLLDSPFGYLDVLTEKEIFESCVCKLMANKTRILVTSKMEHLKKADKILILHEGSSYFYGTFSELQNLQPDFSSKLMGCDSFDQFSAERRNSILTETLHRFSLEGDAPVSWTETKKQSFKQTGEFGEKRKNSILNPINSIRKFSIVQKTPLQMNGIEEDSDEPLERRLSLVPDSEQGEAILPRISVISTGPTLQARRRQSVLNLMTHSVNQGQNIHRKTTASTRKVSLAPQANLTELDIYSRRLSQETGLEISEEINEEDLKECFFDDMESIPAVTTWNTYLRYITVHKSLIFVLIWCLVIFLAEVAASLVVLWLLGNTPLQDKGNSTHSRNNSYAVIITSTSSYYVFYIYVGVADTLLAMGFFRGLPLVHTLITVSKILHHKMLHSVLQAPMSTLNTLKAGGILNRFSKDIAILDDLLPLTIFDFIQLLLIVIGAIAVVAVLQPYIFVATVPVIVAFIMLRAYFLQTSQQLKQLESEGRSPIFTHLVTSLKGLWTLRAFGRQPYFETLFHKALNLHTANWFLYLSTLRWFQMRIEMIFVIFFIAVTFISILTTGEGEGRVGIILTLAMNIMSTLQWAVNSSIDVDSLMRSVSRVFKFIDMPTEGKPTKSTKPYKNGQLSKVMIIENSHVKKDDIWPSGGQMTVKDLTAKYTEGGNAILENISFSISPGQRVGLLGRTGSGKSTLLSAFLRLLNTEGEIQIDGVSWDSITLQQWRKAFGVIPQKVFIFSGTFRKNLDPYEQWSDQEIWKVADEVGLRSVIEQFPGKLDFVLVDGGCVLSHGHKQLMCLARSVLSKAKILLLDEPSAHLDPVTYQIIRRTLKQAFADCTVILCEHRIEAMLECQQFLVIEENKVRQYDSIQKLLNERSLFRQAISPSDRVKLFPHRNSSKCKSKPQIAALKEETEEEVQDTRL

Consider `Cn1c(=O)c2c(-c3ccccc3)n3c(c2n(C)c1=O)C(c1cc2ccccc2o1)Nc1ccccc1-3` (configuration not stated), for which the IC50 result in data set [1] is recorded as “Not Active”.

As for `Cn1c(=O)c2c(-c3ccccc3)n3c(c2n(C)c1=O)C(c1ccc(CO)o1)Nc1ccccc1-3` (configuration not stated), the IC50 result in data set [1] was “Not Active”.

Consider `Cc1ccc(C2Nc3ccccc3-n3c(-c4ccccc4)c4c(=O)n(C)c(=O)n(C)c4c32)o1` (configuration not stated), for which, in data set [2], the solubility is less than 2 µM. Further, the metabolised at 0.5 h in data set [3] was determined as 60%. In addition, the Stability entry with Liver microsomes was “Stable”.

Consider `Cc1ccc(C2c3c4c(c(-c5ccccc5)n3-c3ccccc3N2S(C)(=O)=O)c(=O)n(C)c(=O)n4C)o1` (configuration not stated), for which the IC50 entry in data set [1] was “Not Active”.

As for `Cn1c(=O)c2c(-c3ccccc3)n3c(c2n(C)c1=O)C(c1ccc(-c2ccccc2)o1)Nc1ccccc1-3` (configuration not stated), in data set [1], the IC50 entry is “Not Active”.

In the case of `Cn1c(=O)c2c(-c3ccccc3)n3c(c2n(C)c1=O)C(c1ccc(Br)o1)Oc1ccc(C(=O)O)cc1-3` (configuration not stated), the metabolised at 0.5 h in data set [3] is less than 5%. Moreover, in data set [4], the concentration in solution (solubility) was 17 µM (≈ 9.32 µg/mL). This compound also displayed an IC50 with Kidney of 100 nM.

`Cc1ccc(C2c3c4c(c(-c5ccccc5)n3-c3ccccc3N2C(=O)CCl)c(=O)n(C)c(=O)n4C)o1` (configuration not stated): in data set [1], the IC50 entry was “Not Active”.

With `CC(=O)N1c2ccccc2-n2c(-c3ccccc3)c3c(=O)n(C)c(=O)n(C)c3c2C1c1ccc(C)o1` (configuration not stated), the IC50 entry in data set [1] is recorded as “Not Active”.
